From PubChem BioAssay AID652250 (Vanderbilt Specialized Chemistry Center, 2013)
Active and inactive are the calls of the source.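 How the source made its calls: active means compounds leaving under half of the peptide-driven platelet calcium rise; inactive means the rest.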

Each compound was assayed against Proteinase-activated receptor 4 (Homo sapiens) (UniProt Q96RI0) (assay: PAR4 antagonists in human platelets, cell-based, single concentration, washed platelets, Fluo4 calcium (AID 652250)). Conditions: PAR4-AP calcium Fluo4 fluorescence.
Chain of Proteinase-activated receptor 4 (Homo sapiens) (Q96RI0 whole entry, looked up): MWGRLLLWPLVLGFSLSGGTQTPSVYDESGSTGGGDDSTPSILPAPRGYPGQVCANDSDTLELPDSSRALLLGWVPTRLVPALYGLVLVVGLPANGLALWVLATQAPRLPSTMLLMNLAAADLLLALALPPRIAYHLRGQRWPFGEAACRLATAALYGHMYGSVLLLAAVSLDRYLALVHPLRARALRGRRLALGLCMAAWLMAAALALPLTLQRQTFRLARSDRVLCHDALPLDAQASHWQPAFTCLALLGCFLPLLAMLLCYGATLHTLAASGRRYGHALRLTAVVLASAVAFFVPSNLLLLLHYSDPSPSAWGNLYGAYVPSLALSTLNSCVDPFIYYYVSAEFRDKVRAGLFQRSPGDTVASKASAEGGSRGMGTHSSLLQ
Procedure, shortened: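 Material – Fluo4-AM-loaded washed human platelets · Also added – PAR4-activating peptide (PAR4-AP) agonist at 80 µM · Signal – fluorescence at 480/540 nm, 1 s intervals · Read-out – peak minus basal RFU as % of per-donor DMSO control · Benchmarks – PAR4-AP-stimulated DMSO control (100%) · Replicates – triplicate wells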

| Structure (SMILES) | IC50 [µM] |
| --- | --- |
| COc1ccc(-c2cn(Cc3cccc(Br)c3)c3ccccc23)cn1 | 5.27 |
| COc1ccc(-c2cn(Cc3cccc(Cl)c3)c3ccccc23)cn1 | 3.13 |
| COc1ccc(-c2cn(Cc3ccccc3)c3ccccc23)cn1 | 5.4 |

Same assay, conditions: PAR4-AP calcium Fluo4 fluorescence, at 10 µM, active compounds read low

| Structure (SMILES) | % of max PAR4-AP calcium response |
| --- | --- |
| Cn1cnnc1SCC(=O)n1c2c(c3ccccc31)CCCC2 | inactive |
| c1ccc(Cn2cc(CN3CCN(c4ccccc4)CC3)c3ccccc32)cc1 | inactive |
| COc1ccc2c(c1)c(CC(=O)N1CCC(C(N)=O)CC1)c(C)n2C(=O)c1ccc(Cl)cc1 | inactive |
| O=C(N/N=C/c1c[nH]c2ccccc12)c1ccn(Cc2ccc(Cl)cc2)n1 | inactive |
| Cc1cccc(NCC(O)Cn2c(C)c(C)c3ccccc32)c1C (centres undefined) | inactive |
| COc1ccc(OC)c(NC(=O)Cc2cn(C)c3ccccc23)c1 | inactive |
| S=C(c1cn(Cc2ccc(Cl)cc2)c2ccccc12)N1CCCC1 | inactive |
| c1ccc(-c2cn(-c3ccccc3)c3ncnc(N4CCCC4)c23)cc1 | inactive |
| Cn1cc(CCCC(=O)NCc2cccs2)c2ccccc21 | inactive |
| Cc1ccc(-n2c(/C=C/c3cn(C)c4ccccc34)nc3ccccc3c2=O)cc1 | inactive |
| O=C(c1cn(CCCOc2ccccc2)c2ccccc12)C(F)(F)F | inactive |
| Cc1ccc(-n2cc(-c3ccccc3)c3c(N4CC(C)OC(C)C4)ncnc32)cc1 (centres undefined) | inactive |
| CCN(CC)c1ncnc2c1c(-c1ccccc1)cn2-c1ccc(C)c(Cl)c1 | inactive |
| c1ccc(Cn2cc(-c3cncnc3)c3ccccc32)cc1 | inactive |
| CC(C)Oc1ccc(-c2cn(Cc3ccccc3)c3ccccc23)cc1 | inactive |
| COc1ccc2c(c1)c(C(=O)CNc1nccs1)c(C)n2C | inactive |
| COc1cc(NS(=O)(=O)c2ccc(NC(=O)c3ccc4c(c3)c(C)c(C)n4C)cc2)ncn1 | inactive |
| CCOc1ncc(-c2cn(Cc3ccccc3)c3ccccc23)cn1 | inactive |
| CCn1c(C(=O)O)c(CC(=O)N(C)c2ccc(F)cc2)c2ccccc21 | inactive |
| Fc1ccc(Cn2cc(C(=S)N3CCOCC3)c3ccccc32)cc1 | inactive |
| CC(=O)n1cc(C2C(=O)NN=C2C)c2ccccc21 (centres undefined) | inactive |
| COc1ccc(Br)cc1CNC(=O)CCCc1cn(C)c2ccccc12 | inactive |
| O=C(c1cn(CCOc2ccc(Cl)cc2)c2ccc(Br)cc12)C(F)(F)F | inactive |

| Structure (SMILES) | % of max PAR4-AP calcium response |
| --- | --- |
| Fc1cc(-c2cn(Cc3ccccc3)c3ccccc23)cc(F)n1 | inactive |
| Clc1ccccc1CNc1ncnc2c1c(-c1ccccc1)cn2-c1ccccc1 | inactive |
| Cc1cccc(-n2cc(-c3ccccc3)c3c(N4CCN(c5ccccc5)CC4)ncnc32)c1 | inactive |
| Cc1ccc(-n2cc(-c3ccccc3)c3c(NCC4CCCO4)ncnc32)cc1Cl (centres undefined) | inactive |
| Cn1cc(CC(=O)NCC2COc3ccccc3O2)c2ccccc21 (centres undefined) | inactive |
| Cn1cc(C(=O)Cc2ccccc2)c2ccccc21 | inactive |
| COc1ccc2c(c1)c(CC(=O)Nc1ccc(Cl)cn1)c(C)n2C(=O)c1ccc(Cl)cc1 | inactive |
| Cn1cc(CC(=O)NCc2cccs2)c2ccccc21 | inactive |
| Cc1ccc2c(c1)c1c3n2CCN(C(=O)CN2CCN(C(=O)c4ccco4)CC2)C3CCC1 (centres undefined) | inactive |
| COc1ccc(OC)c(CNC(=O)CCCc2cn(C)c3ccccc23)c1 | inactive |
| COc1cccc(/C=N/NC(=O)c2ccn(Cc3ccc(Cl)cc3Cl)n2)c1OC | inactive |
| O=C(N/N=C/c1cccc2cccnc12)c1ccn(Cc2ccc(Cl)cc2)n1 | inactive |
| CCCOc1ccc(-c2cn(Cc3ccccc3)c3ccccc23)cc1 | inactive |
| CN(C)CCNC(=O)Cc1cn(C)c2ccccc12 | inactive |
| S=C(c1cn(CCCOc2ccccc2Cl)c2ccccc12)N1CCCC1 | inactive |
| Cc1cc(O)cc(O)c1C(=O)Cc1cnn(-c2ccccc2)c1 | inactive |
| Cc1cc(OCCn2cc(C(=S)N3CCOCC3)c3ccccc32)ccc1Cl | inactive |
| COc1ccccc1OCCCn1cc(C(=O)C(F)(F)F)c2ccccc21 | inactive |
| O=C(Nc1cccc(Br)c1)c1ccn(C(=O)c2ccc(Cl)cc2)n1 | inactive |
| Cc1cc(F)ncc1-c1cn(Cc2ccccc2)c2ccccc12 | inactive |
| OCCc1c(-c2ccccc2)n(Cc2ccccc2)c2ccccc12 | inactive |
| O=C(CN1CCOCC1)n1c2c(c3ccccc31)CCCC2 | inactive |
| O=C(N/N=C/c1ccncc1)c1ccn(Cc2ccc(Cl)cc2Cl)n1 | inactive |

| Structure (SMILES) | % of max PAR4-AP calcium response |
| --- | --- |
| CC(=O)c1ccc(N2CCN(c3ncnc4c3c(-c3ccccc3)cn4-c3ccccc3)CC2)cc1 | inactive |
| OCc1cn(Cc2ccc(Cl)c(Cl)c2)c2ccccc12 | inactive |
| Clc1ccc(-n2cc(-c3ccccc3)c3c(NCc4cccs4)ncnc32)cc1 | inactive |
| CCN(CC)CC(O)Cn1c(C)c(-c2ccccc2)c2cc([N+](=O)[O-])ccc21 (centres undefined) | inactive |
| COc1ccc2c(c1)c(C(=O)CNc1nc(C)cs1)c(C)n2C | inactive |
| CC1CCCCN1C(=O)Cn1cc(C(=O)C(F)(F)F)c2ccccc21 (centres undefined) | inactive |
| O=C(c1ccccc1F)n1c2c(c3ccccc31)CCCC2 | inactive |
| OCCCNc1ncnc2c1c(-c1ccccc1)cn2-c1ccc(F)cc1 | inactive |
| COc1ccccc1NS(=O)(=O)c1ccc(NC(=O)c2ccc3c(c2)c(C)c(C)n3C)cc1 | inactive |
| O=C(c1cn(Cc2ccccc2Cl)c2ccccc12)C(F)(F)F | inactive |
| Cc1ccc(OCCCn2cc(C(=O)C(F)(F)F)c3ccccc32)cc1 | inactive |
| CCCCNC(=O)n1ccc(C(=O)Nc2ccc(C)cc2C)n1 | inactive |
| O=C(c1ccccc1)n1cc(-c2nc3cc(Cl)ccc3o2)cn1 | inactive |
| CCN(CCCNC(=O)Cc1cn(C)c2ccccc12)c1ccccc1 | inactive |
| OCc1cn(Cc2ccccc2Cl)c2ccccc12 | inactive |
| OCCCNc1ncnc2c1c(-c1ccccc1)cn2-c1cccc(Cl)c1 | inactive |
| c1ccc(-c2ccn(-c3ccccc3)n2)cc1 | inactive |
| CCCCN(C)c1ncnc2c1c(-c1ccccc1)cn2-c1cccc(C)c1 | inactive |
| COc1ccc(N(C)C(=O)Cc2c(C(=O)O)n(C)c3ccccc23)cc1 | inactive |
| COc1ccc(NCC(O)Cn2c(C)c(C)c3ccccc32)cc1 (centres undefined) | inactive |
| COc1ccc(-c2cn(Cc3ccccc3)c3ccccc23)c(OC)n1 | inactive |
| Fc1ccc(CNc2ncnc3c2c(-c2ccccc2)cn3-c2ccc(Br)cc2)cc1 | inactive |
| O=C(Cn1cc(C(=O)C(F)(F)F)c2ccccc21)NC1CCCC1 | inactive |

| Structure (SMILES) | % of max PAR4-AP calcium response |
| --- | --- |
| O=C(c1cn(CCOc2ccccc2Cl)c2ccccc12)C(F)(F)F | inactive |
| Cc1ccc2c(c1)c(-c1ccccc1)c(-c1ccccc1)n2CC(O)CN1CCOCC1 (centres undefined) | inactive |
| CC(C)NC(=O)CCc1cn(Cc2ccccc2)c2ccccc12 | inactive |
| CN(C)c1ccc(-c2cn(Cc3ccccc3)c3ccccc23)cn1 | inactive |
| COCCCNC(=O)Cn1cc(C(=O)C(F)(F)F)c2ccccc21 | inactive |
| S=C(c1cn(CCOc2ccccc2Cl)c2ccccc12)N1CCCCC1 | 39.9% |
| O=C(c1cn(CCOc2ccc(F)cc2)c2ccccc12)C(F)(F)F | inactive |
| OC(CNCc1ccccc1)Cn1c2c(c3ccccc31)CCCC2 (centres undefined) | inactive |
| FC(F)(F)Oc1ccc(-c2cn(Cc3ccccc3)c3ccccc23)cc1 | inactive |
| Fc1cccc(Cn2cc(C(=S)N3CCCCC3)c3ccccc32)c1 | inactive |
| CCOc1ccc(NCC(O)Cn2c(C)c(C)c3ccccc32)cc1 (centres undefined) | inactive |
| O=C(c1cn(CCOc2ccccc2F)c2ccccc12)C(F)(F)F | inactive |
| CCn1ccc(C(=O)Nc2ccc(C(F)(F)F)cc2Cl)n1 | inactive |
| Cc1c(C)n(CC(O)CNCc2ccccc2)c2ccccc12 (centres undefined) | inactive |
| Cc1ccc(OCCn2cc(C(=S)N3CCOCC3)c3ccccc32)cc1 | inactive |
| O=C(Cn1cc(C(=O)C(F)(F)F)c2ccccc21)NC1CCCCCC1 | inactive |
| S=C(c1cn(CCOc2ccccc2)c2ccccc12)N1CCCC1 | inactive |
| O=C(Cn1cc(C(=O)C(F)(F)F)c2ccccc21)N1CCCC1 | inactive |
| N#Cc1ccc(-c2cn(Cc3ccccc3)c3ccccc23)cc1 | inactive |
| CCn1ccc(C(=O)Nc2sc(C(=O)OC)c(C)c2C(=O)OC)n1 | inactive |
| COc1ccc(-c2cn(Cc3cccc(-c4cccs4)c3)c3ccccc23)cn1 | inactive |
| O=C(c1ccn(C(=O)c2cccc(Cl)c2)n1)N1CCOCC1 | inactive |
